MOR-DOR inv ag – inverse agonists of human mu-delta opioid receptor heterodimerization | cell-based MOR-DOR heterodimer luminescence, inverse agonism | inhibition, % at 9.3 µM | AID 504357 | P35372+P41143 | 340,000 compounds, 0.21% hits; in the data active = inhibition above about 22%, passing the limit was not always enough
Target sequence (P35372 whole entry, looked up): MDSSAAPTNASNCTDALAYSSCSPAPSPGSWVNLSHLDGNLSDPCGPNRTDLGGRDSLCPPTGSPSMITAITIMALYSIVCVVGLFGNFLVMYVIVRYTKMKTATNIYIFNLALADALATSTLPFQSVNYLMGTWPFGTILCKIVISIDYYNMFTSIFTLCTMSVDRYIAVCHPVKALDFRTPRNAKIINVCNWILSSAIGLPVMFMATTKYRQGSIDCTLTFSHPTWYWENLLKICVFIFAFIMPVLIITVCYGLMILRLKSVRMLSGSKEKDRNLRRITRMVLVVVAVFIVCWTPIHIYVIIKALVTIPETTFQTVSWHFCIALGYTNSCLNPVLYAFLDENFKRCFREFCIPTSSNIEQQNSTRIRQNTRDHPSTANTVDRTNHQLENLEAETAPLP
Target sequence (P41143 whole entry, looked up): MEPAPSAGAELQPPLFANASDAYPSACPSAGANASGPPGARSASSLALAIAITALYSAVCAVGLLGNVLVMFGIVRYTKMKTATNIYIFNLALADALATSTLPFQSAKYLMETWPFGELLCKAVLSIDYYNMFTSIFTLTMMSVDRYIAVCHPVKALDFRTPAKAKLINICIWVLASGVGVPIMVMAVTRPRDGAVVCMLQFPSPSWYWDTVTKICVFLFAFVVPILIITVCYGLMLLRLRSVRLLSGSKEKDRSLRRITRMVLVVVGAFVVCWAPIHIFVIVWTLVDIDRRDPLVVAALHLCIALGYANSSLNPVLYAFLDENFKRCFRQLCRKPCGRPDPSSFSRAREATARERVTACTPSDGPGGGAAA
HTR5A inv ag – counter-screen for OPRM1-OPRD1 inverse agonists: human HTR5A inverse agonism | AID 504634 | inhibition, % at 9.3 µM | 340,000 compounds, 0.083% hits | HTR5A cell line, luminescence; in the data active = inhibition mostly above about 23%, no sharp cut-off; inactive = mostly below about 18%
HTR5A ag ctr – activates human HTR5A in OPRM1-OPRD1 agonist counter-screen | 340,000 compounds, 0.61% hits | AID 504692 | HTR5A agonist assay, luminescence, cell-based | activation, % at 9.3 µM | P47898; in the data active = activation mostly above about 9.5%, no sharp cut-off; inactive = mostly below about 7.6%
OPRM1-OPRD1 ag – OPRM1-OPRD1 heterodimerization agonism. P35372+P41143. cells, luminescence. activation, % at 9.3 µM. 340,000 compounds, 0.3% hits
Hep lipid drop – modulators of hepatic lipid droplet formation; AML12 mouse hepatocytes, oleate lipid droplets, BODIPY imaging; inhibition, % at 6.5 µM; 240,000 compounds, 0.4% hits;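 active = lipid droplet intensity inhibited by at least 50%, with more than 500 cells counted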
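Assay system: AML12 hepatocytes (mouse) / Also added: 100 µM oleic acid challenge / Times: overnight treatment with compound plus oleate / Detection: high-content imaging of BODIPY-stained droplets and DAPI nuclei / Evaluation: % inhibition of lipid droplet signal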
OPRM1-D1 ag cf – confirmation of human OPRM1-OPRD1 heterodimerization agonists | shares compounds with OPRM1-OPRD1 ag | cells, MOR-DOR heterodimerization, luminescence complementation | activation, % at 9.3 µM | 830 compounds, 45% hits | AID 504904
HTR5A ag ctr2 – counter-screen for OPRM1-OPRD1 agonists: human HTR5A agonism. shares compounds with OPRM1-OPRD1 ag. HTR5A agonist counterscreen, cell luminescence. activation, % at 9.3 µM. 830 compounds, 8% hits. AID 504905; in the data active = activation above about 17%
Large screens that a line does not name were inactive (follow-up assays come after a bar, where shown). Shown are actives, neighbours in structure and some others; about 1.4% of the full set was active somewhere. Cut-off read from the data, not from the text of the source, unless noted: active = activation above about 18%; inactive = the rest.

CC1=NCCc2c1[nH]c1ccccc21	OPRM1-OPRD1 ag 19.5 | OPRM1-D1 ag cf inactive | HTR5A ag ctr2 inactive
CC[C@H](OC(C)=O)C(C[C@H](C)N(C)C)(c1ccccc1)c1ccccc1	OPRM1-OPRD1 ag 220.6 (no result: Hep lipid drop) | OPRM1-D1 ag cf inactive | HTR5A ag ctr2 51.6
Cc1cccc(OCC(=O)N2CCN(Cc3ccc4c(c3)OCO4)CC2)c1	none
FC(F)(F)c1ccc2c(c1)NP(=S)(N1CCOCC1)c1nccn1-2 (configuration not stated)	none (no result: Hep lipid drop)
CCOC(=O)C1(CCc2ccccc2)CCN(C2CCSCC2)CC1	none
C=C1CC[C@@]2(O)[C@H]3Cc4ccc(O)c5c4[C@@]2(CCN3CC2CC2)[C@H]1O5	none (no result: MOR-DOR inv ag, HTR5A inv ag, HTR5A ag ctr, OPRM1-OPRD1 ag)
CN(C(=O)Cc1ccc(Cl)c(Cl)c1)C(CN1CCCC1)c1cccc(OCC(=O)O)c1 (configuration not stated)	OPRM1-OPRD1 ag 57.0 (no result: Hep lipid drop) | OPRM1-D1 ag cf 36.9 | HTR5A ag ctr2 inactive
CCOC(=O)C1(CCOc2ccccc2)CCN(Cc2ccc(C)s2)CC1	OPRM1-OPRD1 ag 32.8 | OPRM1-D1 ag cf 38.5 | HTR5A ag ctr2 inactive
ClCCN(CCCl)c1ccc(-n2cnc3c(Cl)ncnc32)cc1	none (no result: Hep lipid drop)
Cc1ccc(-n2c(O)c(C=NCc3ccco3)c(=O)[nH]c2=S)cc1C	none
Cc1cc(N)n(C2CCN(C)CC2)n1	none (no result: Hep lipid drop)
CN(C)C1(CNC(=O)Cc2ccccc2F)CCCCC1	none
O=C1/C(=C/c2ccccc2)C[C@@]2(O)[C@H]3Cc4ccc(O)c5c4[C@@]2(CCN3CC2CC2)C1O5 (some centres not stated)	none (no result: Hep lipid drop)
CC(=O)c1c(C)n(CCCOC(C)C)c2ccc(O)cc12	none
CCOC(=O)C1(CCc2ccccc2)CCN(Cc2ccc3c(c2)OCCO3)CC1	OPRM1-OPRD1 ag 24.7 | OPRM1-D1 ag cf inactive | HTR5A ag ctr2 inactive
O=C(CCc1nnc2ccc(NCc3ccc(F)cc3)nn12)N1CCC2(CC1)OCCO2	none
CC/C(=C\C=C\[C@@H]1C=C[C@@H]2CCC[C@H]2[C@@H]1C(=O)c1ccc[nH]1)[C@@H]1O[C@@H]([C@@H](C)C(=O)O)CC[C@@H]1C	none (no result: MOR-DOR inv ag, HTR5A inv ag, HTR5A ag ctr, OPRM1-OPRD1 ag)
CCOC(=O)C1(CCc2ccccc2)CCN(Cc2ccc(NC(C)=O)cc2)CC1	OPRM1-OPRD1 ag 292.7 | OPRM1-D1 ag cf 372.3 | HTR5A ag ctr2 inactive
CN(C)C1(CNC(=O)c2ccc(Cl)c(S(=O)(=O)NCc3ccco3)c2)CCCCC1	OPRM1-OPRD1 ag 71.4 | OPRM1-D1 ag cf 79.8 | HTR5A ag ctr2 inactive
COC12CCC3(CC1C(C)(O)C(C)(C)C)[C@H]1Cc4ccc(OC5OC(C(=O)O)[C@@H](O)C(O)[C@H]5O)c5c4[C@@]3(CCN1CC1CC1)C2O5 (some centres not stated)	OPRM1-OPRD1 ag 18.2 (no result: Hep lipid drop) | OPRM1-D1 ag cf 84.3 | HTR5A ag ctr2 inactive
CC(=O)OC1CC2(O)C3CCC4CC(O)CCC4(C)C3CCC2(C)C1C1=CC(=O)OC1 (configuration not stated)	HTR5A ag ctr 28.3, OPRM1-OPRD1 ag 81.2 (no result: Hep lipid drop) | OPRM1-D1 ag cf inactive | HTR5A ag ctr2 62.3
CC1OC(OC2C=C3CCC4C(CCC5(C)C(c6ccc(=O)oc6)CCC45O)C3(C)CC2)C(O)C(OC2OC(CO)C(O)C(O)C2O)C1O (configuration not stated)	HTR5A ag ctr 25.7, OPRM1-OPRD1 ag 91.5 (no result: Hep lipid drop) | OPRM1-D1 ag cf inactive | HTR5A ag ctr2 inactive
CC(=O)OC1CC(OC2C(O)CC(OC3C(O)CC(OC4CCC5(C)C(CCC6C5CCC5(C)C(C7=CC(=O)OC7)C(O)CC65O)C4)OC3C)OC2C)OC(C)C1OC1OC(CO)C(O)C(O)C1O (configuration not stated)	HTR5A ag ctr 19.1, OPRM1-OPRD1 ag 71.8 (no result: Hep lipid drop) | OPRM1-D1 ag cf 37.9 | HTR5A ag ctr2 28.0
CC(=O)[C@H]1CCC2C3CC[C@H]4C[C@@H](O)CC[C@]4(C)C3CC[C@@]21C (some centres not stated)	none (no result: Hep lipid drop)
COC12CCC3(CC1C(C)(O)C(C)(C)C)[C@H]1Cc4ccc(O)c5c4[C@@]3(CCN1CC1CC1)C2O5 (some centres not stated)	none (no result: MOR-DOR inv ag, OPRM1-OPRD1 ag, Hep lipid drop) | HTR5A ag ctr2 52.9
